Assay results taken from PMC9352332 (ACS Omega, 2022).

Assays:
ALR2 = ALR2 (Homo sapiens, UniProt P15121); assay: ALR2 in vitro enzyme inhibition assay; assay type: biochemical; conditions: for selectivity of inhibition, ALR2 versus ALR1 (in words): judged from ALR1 and ALR2 in vitro inhibition data
ALR1 = ALR1 (Bos taurus, UniProt Q3ZCJ2); assay: ALR1 in vitro enzyme inhibition assay; assay type: biochemical, calf
In short: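 Enzyme in sodium phosphate buffer pH 6.2, preincubated 10 min at 32 °C with test compound and substrate, without NADPH. Reaction started with NADPH and followed for 5 min. Absorbance read before and after cofactor addition gives % inhibition. Compound dissolved in DMSO and diluted in water to 0.1% DMSO in assay. Valproic acid is the standard. IC50 from nonlinear regression of log concentration vs remaining activity.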

[1] = DPPH free-radical scavenging; conditions: DPPH 0.025 mg mL–1 in methanol, 100 μM test compound, 517 nm
In short: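 Test compound mixed with methanolic DPPH and read spectrophotometrically. Percent scavenging is calculated from absorbance of sample relative to control. Ascorbic acid is the positive control.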

[2] = test system: advanced glycation end products (AGEs); assay: Bovine serum albumin glycation; assay type: biochemical; conditions: BSA 1 mg mL–1, 0.5 M glucose, test compound (1 mM), pH 7.4, 50 °C, 4 days; AG positive control 100 μM
In short: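 BSA and glucose were incubated in 0.1 M PBS, in the dark, with or without test compound. AGE fluorescence was read at excitation 350 nm and emission 460 nm. Percent inhibition was calculated from the glucose-dependent fluorescence increase (BSA ± glucose), compared with the BSA + glucose signal with or without test compound. A vehicle served as the negative control. Values are mean ± S.E.M. of three independent incubations, with Student t-test vs aminoguanidine.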

Chain of ALR1 (Q3ZCJ2 whole entry): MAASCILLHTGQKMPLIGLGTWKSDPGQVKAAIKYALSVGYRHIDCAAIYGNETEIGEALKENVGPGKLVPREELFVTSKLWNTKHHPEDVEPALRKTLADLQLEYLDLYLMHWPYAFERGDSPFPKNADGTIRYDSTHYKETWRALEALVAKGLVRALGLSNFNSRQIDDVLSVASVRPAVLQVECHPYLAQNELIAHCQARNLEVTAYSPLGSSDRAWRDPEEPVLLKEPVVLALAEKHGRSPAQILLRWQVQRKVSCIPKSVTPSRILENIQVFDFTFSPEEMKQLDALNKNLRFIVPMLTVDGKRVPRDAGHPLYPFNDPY

| IC50 (ALR2) [µM] | selectivity of inhibition, ALR2 versus ALR1 (in words) (ALR2) | IC50 (ALR1) [µM] | Structure (SMILES) | % FRSA (percent free-radical scavenging activity) [1] [%] | % inhibition of AGEs (advanced glycation end-product formation) [2] [%] |
| --- | --- | --- | --- | --- | --- |
| 2.55 ± 0.021 | strong and selective inhibition of ALR2 | – | Cc1ccc(NC(=S)NN=Cc2cc(C)ccc2O)c(C)c1 [3b, N-(2,4-Dimethylphenyl)-2-(2-hydroxy-5-methylbenzylidene)hydrazinecarbothioamide] | 63.24 | 50.78 |
| 1.42 ± 0.024 | strong and selective inhibition of ALR2 | – | COc1cccc(NC(=S)NN=Cc2cc(C)ccc2O)c1 [3c, 2-(2-Hydroxy-5-methylbenzylidene)-N-(3-methoxyphenyl)hydrazinecarbothioamide] | 65.67 | 66.40 |
| – | – | – | Cc1ccc(O)c(C=NNC(=S)NCc2ccc(Cl)cc2)c1 [3d, N-(4-Chlorobenzyl)-2-(2-hydroxy-5-methylbenzylidene)hydrazinecarbothioamide] | 61.34 | 62.81 |
| – | – | – | Cc1ccc(O)c(C=NNC(=S)NCc2ccccc2)c1 [3e, N-Benzyl-2-(2-hydroxy-5-methylbenzylidene)hydrazinecarbothioamide] | 65.66 | 56.73 |
| – | – | – | Cc1ccc(O)c(C=NNC(=S)NC2CCCCC2)c1 [3f, N-Cyclohexyl-2-(2-hydroxy-5-methylbenzylidene)hydrazinecarbothioamide] | 57.84 | 59.86 |
| 8.37 ± 0.062 | strong and selective inhibition of ALR2 | – | Cc1ccc(O)c(C=NNC(=S)Nc2ccc(Br)cc2)c1 [3g, N-(4-Bromophenyl)-2-(2-hydroxy-5-methylbenzylidene)hydrazinecarbothioamide] | 53.56 | 51.33 |
| 4.95 ± 0.066 | strong and selective inhibition of ALR2 | – | Cc1ccc(O)c(C=NNC(=S)Nc2ccc(F)cc2F)c1 [3j, N-(2,4-Difluorophenyl)-2-(2-hydroxy-5-methylbenzylidene)hydrazinecarbothioamide] | 66.57 | 61.60 |
| 14.03 ± 0.047 | strong and selective inhibition of ALR2 | – | Cc1ccc(O)c(C=NNC(=S)Nc2cccc(F)c2)c1 [3k, N-(3-Fluorophenyl)-2-(2-hydroxy-5-methylbenzylidene)hydrazinecarbothioamide] | 53.88 | – |
| 3.8 ± 0.027 | strong and selective inhibition of ALR2 | – | Cc1ccc(O)c(C=NNC(=S)Nc2ccc(Cl)cc2)c1 [3l, N-(4-Chlorophenyl)-2-(2-hydroxy-5-methylbenzylidene)hydrazinecarbothioamide] | 62.44 | 56.61 |
| 3.11 ± 0.038 | strong and selective inhibition of ALR2 | – | Cc1ccc(O)c(C=NNC(=S)Nc2ccc(C(C)C)cc2)c1 [3n, 2-(2-Hydroxy-5-methylbenzylidene)-N-(4-isopropylphenyl)hydrazinecarbothioamide] | 55.93 | 68.66 |
| 12.15 ± 0.083 | strong and selective inhibition of ALR2 | – | Cc1ccc(O)c(C=NNC(=S)NCCc2ccccc2)c1 [3o, 2-(2-Hydroxy-5-methylbenzylidene)-N-phenethylhydrazinecarbothioamide] | 68.56 | – |
| 10.67 ± 0.064 | strong and selective inhibition of ALR2 | – | Cc1ccc(O)c(C=NNC(=S)Nc2ccc(N(C)C)cc2)c1 [3p, N-(4-(Dimethylamino)phenyl)-2-(2-hydroxy-5-methylbenzylidene)hydrazinecarbothioamide] | 71.53 | 64.81 |
| – | – | – | N=C(N)NN [6-AG, 6-Aminoguanidine, reference compound] | – | 79.34 |

| Structure (SMILES) | IC50 (ALR2) [µM] | selectivity of inhibition, ALR2 versus ALR1 (in words) (ALR2) | IC50 (ALR1) [µM] | % FRSA (percent free-radical scavenging activity) [1] [%] | % inhibition of AGEs (advanced glycation end-product formation) [2] [%] |
| --- | --- | --- | --- | --- | --- |
| Cc1ccc(O)c(C=NNC(=S)Nc2ccccc2)c1 [3a, 2-(2-Hydroxy-5-methylbenzylidene)-N-phenylhydrazinecarbothioamide] | 4.99 ± 0.035 | strong but nonselective inhibition of ALR1 and ALR2 | 5.13 ± 0.037 | 56.78 | 59.12 |
| Cc1ccc(NC(=S)NN=Cc2cc(C)ccc2O)cc1 [3h, 2-(2-Hydroxy-5-methylbenzylidene)-N-(p-tolyl)hydrazinecarbothioamide] | 3.8 ± 0.072 | strong but nonselective inhibition of ALR1 and ALR2 | 15.8 ± 0.027 | 64.94 | – |
| Cc1ccc(O)c(C=NNC(=S)Nc2c(C)cccc2C)c1 [3i, N-(2,6-Dimethylphenyl)-2-(2-hydroxy-5-methylbenzylidene)hydrazinecarbothioamide] | 2.06 ± 0.057 | strong but nonselective inhibition of ALR1 and ALR2 | 2.14 ± 0.031 | 71.34 | 64.41 |
| Cc1ccc(O)c(C=NNC(=S)Nc2ccccc2C)c1 [3m, 2-(2-Hydroxy-5-methylbenzylidene)-N-(o-tolyl)hydrazinecarbothioamide] | 1.96 ± 0.029 | strong but nonselective inhibition of ALR1 and ALR2 | 4.57 ± 0.076 | 63.87 | 53.08 |
